What was measured:
L1210 [1] = assay: Antitumor activity in mice with intraperitoneal implanted L1210 lymphoid leukemia at the dose 75 mg/kg/day x 5 was determined as weight change (g/mouse) on 8th day; assay type: functional
Procedure, shortened: (§1)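 C3D2F1/J female mice (C3H/HeJ × DBA/2J), groups of six to eight, average 25 g, inoculated ip with 1 × 10^6 L1210 ascites cells taken from DBA/2Ha donor mice carrying 3-5 day tumors. Compound dissolved in 0.154 N NaOH, then neutralized with 0.154 N HCl to give 0.9% NaCl. Given ip daily for 5 consecutive days starting 24 h after implantation. Body weight change per mouse recorded on day 8.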

L1210 [2] = assay: Antitumor activity in the mice with intraperitoneal implanted L1210 lymphoid leukemia at the dose 100 mg/kg/day x 5 was determined and number of animals survived on 30 th day were reported; 0/6; assay type: functional, Mus musculus
Procedure, shortened: (§2)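 Female C3D2F1/J mice (C3H/HeJ × DBA/2J), groups of six to eight, average weight 25 g. Each mouse got 1 × 10^6 L1210 ascites cells ip, taken from DBA/2Ha donor mice bearing 3-5 day tumors. Compound was dissolved in 0.154 N NaOH and neutralized with 0.154 N HCl (final 0.9% NaCl). Dosed ip daily ×5, starting 24 h after implant. Recorded body weight change on day 8, survival range, median survival and 30-day survivors. ILS = (T/C − 1) × 100.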

L1210 [3] = assay: Antitumor activity in the mice with intraperitoneal implanted L1210 lymphoid leukemia at the dose 50 mg/kg/day x 5 was determined as percentage increase in the life span as compared with control tumor bearers; assay type: functional; details: Mus musculus, L1210, ip
Procedure, shortened: (§3)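 C3D2F1/J female mice (C3H/HeJ female × DBA/2J male), groups of six to eight, average weight 25 g. Inoculated ip with 1 × 10^6 L1210 ascites cells taken from DBA/2Ha donor mice bearing 3-5 day old tumors. Compounds were dissolved in 0.154 N NaOH, neutralized with 0.154 N HCl (final 0.9% NaCl), and given ip daily for 5 days from 24 h post-implant. Median survival T/C; ILS = (T/C − 1) × 100; 30-day survivors counted.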

L1210 [4] = assay: Antitumor activity in the mice with intraperitoneal implanted L1210 lymphoid leukemia at the dose of 25 mg/kg/day x 5 was determined as mean survival of treated group compared to untreated; 14/8.5; assay type: functional, Mus musculus; procedure, shortened: as §3
L1210 [5] = assay: Antitumor activity in the mice with intraperitoneal implanted L1210 lymphoid leukemia at the dose 75 mg/kg/day x 5 was determined as Survival time in days; Range is 14-18 days; assay type: functional, Mus musculus; procedure, shortened: as §3
L1210 [6] = assay: Antitumor activity in the mice with intraperitoneal implanted L1210 lymphoid leukemia at the dose of 50 mg/kg/day x 5 was determined as mean survival of treated group compared to untreated; 16/9.5; assay type: functional, Mus musculus; procedure, shortened: as §3
L1210 [7] = assay: Antitumor activity in the mice with intraperitoneal implanted L1210 lymphoid leukemia at the dose 50 mg/kg/day x 5 was determined as Survival time in days; Range is 14-17 days; assay type: functional, Mus musculus; procedure, shortened: as §2
L1210 [8] = assay: Antitumor activity in the mice with intraperitoneal implanted L1210 lymphoid leukemia at the dose 75 mg/kg/day x 5 was determined and number of animals survived on 30 th day were reported; 0/8; assay type: functional, Mus musculus; procedure, shortened: as §3
L1210 [9] = assay: Antitumor activity in the mice with intraperitoneal implanted L1210 lymphoid leukemia at the dose 100 mg/kg/day x 5 was determined as Survival time in days; Range is 7-8 days; assay type: functional, Mus musculus; procedure, shortened: as §2
L1210 [10] = assay: Antitumor activity in the mice with intraperitoneal implanted L1210 lymphoid leukemia at the dose 25 mg/kg/day x 5 was determined as percentage increase in the life span as compared with control tumor bearers; assay type: functional; details: Mus musculus, L1210, ip; procedure, shortened: as §2
L1210 [11] = assay: Antitumor activity in the mice with intraperitoneal implanted L1210 lymphoid leukemia at the dose of 75 mg/kg/day x 5 was determined as mean survival of treated group compared to untreated; 17.5/9.5; assay type: functional, Mus musculus
L1210 [12] = assay: Antitumor activity in the mice with intraperitoneal implanted L1210 lymphoid leukemia at the dose 25 mg/kg/day x 5 was determined and number of animals survived on 30 th day were reported; 0/8; assay type: functional, Mus musculus; procedure, shortened: as §2
L1210 [13] = assay: Antitumor activity in the mice with intraperitoneal implanted L1210 lymphoid leukemia at the dose 100 mg/kg/day x 5 was determined as percentage increase in the life span as compared with control tumor bearers; assay type: functional; details: Mus musculus, L1210, ip; procedure, shortened: as §2
L1210 [14] = assay: Antitumor activity in the mice with intraperitoneal implanted L1210 lymphoid leukemia at the dose 75 mg/kg/day x 5 was determined as percentage increase in the life span as compared with control tumor bearers; assay type: functional; details: Mus musculus, L1210, ip; procedure, shortened: as §3
L1210 [15] = assay: Antitumor activity in the mice with intraperitoneal implanted L1210 lymphoid leukemia at the dose 25 mg/kg/day x 5 was determined as Survival time in days; Range is 12-18 days; assay type: functional, Mus musculus; procedure, shortened: as §2
L1210 [16] = assay: Antitumor activity in the mice with intraperitoneal implanted L1210 lymphoid leukemia at the dose of 100 mg/kg/day x 5 was determined as mean survival of treated group compared to untreated; 7/11; assay type: functional, Mus musculus; procedure, shortened: as §3
L1210 [17] = assay: Antitumor activity in the mice with intraperitoneal implanted L1210 lymphoid leukemia at the dose 50 mg/kg/day x 5 was determined and number of animals survived on 30 th day were reported; 0/8; assay type: functional, Mus musculus; procedure, shortened: as §2
L1210 [18] = assay: In Vitro evaluation for the antiproliferative activity by observing the growth inhibition of L1210 lymphoid leukemia cells in culture at 72 hour; assay type: functional, Mus musculus
Procedure, shortened: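 Growth of L1210 lymphoid leukemia cells in culture measured by Trypan blue exclusion of viable cells after 72 h of drug exposure. ED50 is the concentration giving 50% growth inhibition. In some runs the compound was first preincubated in medium at 37 °C for 24 or 48 h before the assay.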

L1210 [19] = assay: Antitumor activity in mice with intraperitoneal implanted L1210 lymphoid leukemia at the dose 25 mg/kg/day x 5 was determined as weight change (g/mouse) on 8th day; assay type: functional; procedure, shortened: as §1
L1210 [20] = assay: Antitumor activity in mice with intraperitoneal implanted L1210 lymphoid leukemia at the dose 50 mg/kg/day x 5 was determined as weight change (g/mouse) on 8th day; assay type: functional; procedure, shortened: as §1
L1210 [21] = assay: Antitumor activity in the mice with intraperitoneal implanted L1210 lymphoid leukemia at the dose 5 mg/kg/day x 5 was determined as percentage increase in the life span as compared with control tumor bearers; assay type: functional; details: Mus musculus, L1210, ip; procedure, shortened: as §2
L1210 [22] = assay: Antitumor activity in the mice with intraperitoneal implanted L1210 lymphoid leukemia at the dose of 18.2 mg/kg/day x 5 was determined as mean survival of treated group compared to untreated; 14.5/10; assay type: functional, Mus musculus; procedure, shortened: as §3
L1210 [23] = assay: Antitumor activity in the mice with intraperitoneal implanted L1210 lymphoid leukemia at the dose 9.2 mg/kg/day x 5 was determined as Survival time in days; Range is 14-42 days; assay type: functional, Mus musculus; procedure, shortened: as §3
L1210 [24] = assay: Antitumor activity in the mice with intraperitoneal implanted L1210 lymphoid leukemia at the dose 5 mg/kg/day x 5 was determined and number of animals survived on 30 th day were reported; 0/7; assay type: functional, Mus musculus; procedure, shortened: as §2
L1210 [25] = assay: Antitumor activity in mice with intraperitoneal implanted L1210 lymphoid leukemia at the dose 18.2 mg/kg/day x 5 was determined as weight change (g/mouse) on 8th day; assay type: functional; procedure, shortened: as §1
L1210 [26] = assay: Antitumor activity in the mice with intraperitoneal implanted L1210 lymphoid leukemia at the dose 18.2 mg/kg/day x 5 was determined as Survival time in days; Range is 10-19 days; assay type: functional, Mus musculus; procedure, shortened: as §2
L1210 [27] = assay: Antitumor activity in the mice with intraperitoneal implanted L1210 lymphoid leukemia at the dose of 9.2 mg/kg/day x 5 was determined as mean survival of treated group compared to untreated; 17/9; assay type: functional, Mus musculus
L1210 [28] = assay: Antitumor activity in mice with intraperitoneal implanted L1210 lymphoid leukemia at the dose 9.2 mg/kg/day x 5 was determined as weight change (g/mouse) on 8th day; assay type: functional; procedure, shortened: as §1
L1210 [29] = assay: Antitumor activity in the mice with intraperitoneal implanted L1210 lymphoid leukemia at the dose 18.2 mg/kg/day x 5 was determined as percentage increase in the life span as compared with control tumor bearers; assay type: functional; details: Mus musculus, L1210, ip; procedure, shortened: as §2
L1210 [30] = assay: Antitumor activity in the mice with intraperitoneal implanted L1210 lymphoid leukemia at the dose 5 mg/kg/day x 5 was determined as Survival time in days; Range is 9-22 days; assay type: functional, Mus musculus; procedure, shortened: as §2
L1210 [31] = assay: Antitumor activity in mice with intraperitoneal implanted L1210 lymphoid leukemia at the dose 5 mg/kg/day x 5 was determined as weight change (g/mouse) on 8th day; assay type: functional; procedure, shortened: as §1
L1210 [32] = assay: Antitumor activity in the mice with intraperitoneal implanted L1210 lymphoid leukemia at the dose 9.2 mg/kg/day x 5 was determined and number of animals survived on 30 th day were reported; 1/7; assay type: functional, Mus musculus; procedure, shortened: as §3
L1210 [33] = assay: Antitumor activity in the mice with intraperitoneal implanted L1210 lymphoid leukemia at the dose 18.2 mg/kg/day x 5 was determined and number of animals survived on 30 th day were reported; 0/8; assay type: functional, Mus musculus; procedure, shortened: as §2
L1210 [34] = assay: Antitumor activity in the mice with intraperitoneal implanted L1210 lymphoid leukemia at the dose of 5 mg/kg/day x 5 was determined as mean survival of treated group compared to untreated; 13.5/9; assay type: functional, Mus musculus; procedure, shortened: as §3
L1210 [35] = assay: Antitumor activity in the mice with intraperitoneal implanted L1210 lymphoid leukemia at the dose 9.2 mg/kg/day x 5 was determined as percentage increase in the life span as compared with control tumor bearers; assay type: functional; details: Mus musculus, L1210, ip; procedure, shortened: as §3
L1210 [36] = assay: Antitumor activity in the mice with intraperitoneal implanted L1210 lymphoid leukemia at the dose 25 mg/kg/day x 5 was determined as Survival time in days; Range is 9-16 days; assay type: functional, Mus musculus; procedure, shortened: as §2

Compound C[C@]12CCC(=O)C=C1CC[C@H]1[C@@H]3CC[C@](O)(C(=O)COP(=O)(O)OC[C@H]4O[C@@H](n5ccc(N)nc5=O)[C@@H](O)[C@@H]4O)[C@@]3(C)C[C@H](O)[C@@]12F has a Weight change (L1210 [1]) of 0.52 g mouse-1, a Survivors (L1210 [2]) of 0 and an ILS at 50 mg/kg/day (L1210 [3]) of 68%. For the same compound, the T/C (L1210 [4]) was 14, the Survival time (L1210 [5]) was 14 days and the T/C (L1210 [6]) was 16. It also gave a Survival time (L1210 [7]) of 14 days, a Survivors (L1210 [8]) of 0 and a Survival time (L1210 [9]) of 7 days. It also gave an ILS at 25 mg/kg/day (L1210 [10]) of 65%, a Survival time (L1210 [11]) of 17.5 days and a Survivors (L1210 [12]) of 0. For the same compound, the ILS at 100 mg/kg/day (L1210 [13]) was -36%, the ILS at 75 mg/kg/day (L1210 [14]) was 84% and the Survival time (L1210 [15]) was 12 days. The T/C (L1210 [16]) was 7, the Survivors (L1210 [17]) was 0 and the “ED 50” value (L1210 [18]) was 80 nM. It also gave a Weight change (L1210 [19]) of -1.09 g mouse-1 and a Weight change (L1210 [20]) of 0.39 g mouse-1.

Compound Nc1ccn([C@@H]2O[C@H](CO)[C@@H](O)[C@@H]2O)c(=O)n1 [CYTARABINE] has an ILS at 5 mg/kg/day (L1210 [21]) of 50%, a T/C (L1210 [22]) of 14.5 and a Survival time (L1210 [23]) of 14 days. It also gave a Survivors (L1210 [24]) of 0, a Weight change (L1210 [25]) of -3.64 g mouse-1 and a Survival time (L1210 [26]) of 10 days. The T/C (L1210 [27]) was 17, the Weight change (L1210 [28]) was -0.63 g mouse-1 and the ILS at 25 mg/kg/day (L1210 [10]) was 19%. The ILS at 18.2 mg/kg/day (L1210 [29]) was 45%, the Survivors (L1210 [12]) was 0 and the Survival time (L1210 [30]) was 9 days. It also gave a Weight change (L1210 [31]) of 2 g mouse-1, a Survivors (L1210 [32]) of 1 and a Survivors (L1210 [33]) of 0. The Weight change (L1210 [19]) was -3.8 g mouse-1, the T/C (L1210 [34]) was 13.5 and the ILS at 9.2 mg/kg/day (L1210 [35]) was 89%. It also gave a Survival time (L1210 [36]) of 9 days.

Source: ChEMBL document CHEMBL1121364, “Nucleoside conjugates as potential antitumor agents. 3. Synthesis and antitumor activity of 1-(beta-D-arabinofuranosyl)cytosine conjugates of corticosteroids” (1980)
